Data on 2 molecules can be found in article PMC9073098 (RSC Advances, 2019).

The series can be described thus: Absorption and fluorescence measurements. As to conditions: for Absorption maximum λmaxAb / Fluorescence quantum yield ΦF: CM : ACN (4 : 1, v/v); for Absorption maximum λmaxAb: RPMI 1640 cell medium pH 7.5, 25 °C, c = 0.6 μM; for Fluorescence quantum yield ΦF: cell medium pH 7.5, 25 °C, average of three measurements; for Extinction coefficient ε: PB : ACN (4 : 1, v/v), 10 mM phosphate buffer pH 7.5, 25 °C. It counts as physicochemical. A digest of the protocol: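 UV-Vis absorption and corrected fluorescence spectra at 25 °C in 1 cm quartz cells, ~0.5–0.6 μM dye in 10 mM phosphate buffer pH 7.5 or RPMI 1640 medium pH 7.5 (serum containing acetylcholinesterase). Excitation 532 and 710 nm. ΦF relative to ICG in methanol (0.044) and Cy3 in PBS (0.04), absorbance 0.04–0.06 at excitation. Three independent measurements averaged, reproducibility within 5%.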

With `C[N+]1=C(C=CC2=C(OC(=O)CCCc3ccc(N(CCCl)CCCl)cc3)C(=CC=C3N(CCCCCC(=O)O)c4ccccc4C3(C)C)CCC2)C(C)(C)c2ccccc21` [IRD-CLB, 2-(2-(2-((4-(4-(bis(2-chloroethyl)amino)phenyl)butanoyl)oxy)-3-(2-(1-(5-carboxypentyl)-3,3-dimethylindolin-2-ylidene)ethylidene)cyclohex-1-en-1-yl)vinyl)-1,3,3-trimethyl-3H-indol-1-ium], the “Absorption maximum λmaxAb” value came to 785 nm, the “Fluorescence quantum yield ΦF” value stood at 6.3 ± 0.5% and the “Extinction coefficient ε” value was 160 000 M^−1 × cm^−1.
In the same order, the values of `CN1C(=CC=C2CCCC(=CC=C3N(CCCCCC(=O)O)c4ccccc4C3(C)C)C2=O)C(C)(C)c2ccccc21` [RD, 6-(3,3-Dimethyl-2-(2-(2-oxo-3-(2-(1,3,3-trimethylindolin-2-ylidene)ethylidene)cyclohexylidene)ethylidene)indolin-1-yl)hexanoic acid] are 526 nm, 2.6 ± 0.1% and 57 000 M^−1 × cm^−1.
